The values below come from ChEMBL document CHEMBL5346932, “Structure-activity relationships of actively FhuE transported rifabutin derivatives with potent activity against Acinetobacter baumannii” (Eur J Med Chem, 2023).

Broadly, the MIC is the smallest concentration in the dilution series that meets the test's criterion for growth inhibition. One may read the IC50 as the concentration at which inhibition is half-maximal. The low end stands for greater potency, the high end for weaker potency.

Structures are written as SMILES. In brackets after ≈: the same amount, converted by molar mass.

Data set [1] concerns Acinetobacter baumannii. Put plainly: Antibacterial activity against Acinetobacter baumannii HUMC1 cultured in RPMI 1640 medium supplemented with 10% FCS assessed as bacterial growth inhibition incubated for 20 hrs by CLSI based microbroth dilution method. In kind it is functional. The following applies: Acinetobacter baumannii, HUMC1, 20 h, read-out: MIC. In short, it runs like this: (§1)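 CLSI broth microdilution in RPMI 1640 + 10% FCS in place of CAMHB. Compounds in 2-fold dilution series; inoculum 5×10^5 CFU/mL. Plates held static at 35 °C for 20 h. MIC read visually as the lowest concentration with no visible growth. […] is the reciprocal of this MIC.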
A general note: Broth dilution looks for growth in wells or tubes with falling amounts of substance.

A further data set has as its system Staphylococcus aureus. As to the kind of experiment: Antibacterial activity against Staphylococcus aureus USA300 UAMS-1625 assessed as bacterial growth inhibition incubated for 20 hrs by CLSI based microbroth dilution method. It is filed as functional. A digest of the protocol: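 CLSI broth microdilution in CAMHB against S. aureus USA300 UAMS-1625. Compounds in 2-fold dilution series; inoculum 5×10^5 CFU/mL. Incubated without shaking at 35 °C for 20 h. MIC read visually as the lowest concentration preventing visible growth. Fold changes are relative to the rifabutin MIC.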

The test system of data set [2] is Acinetobacter baumannii. Put plainly: Antibacterial activity against Acinetobacter baumannii HUMC1 harboring FhuE deletion mutant assessed as bacterial growth inhibition incubated for 20 hrs by CLSI based microbroth dilution method. In kind it is functional. In short, it runs like this: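 Microbroth dilution per CLSI in RPMI 1640 + 10% FCS (in place of CAMHB). Compounds as 2-fold serial dilutions; inoculum 5×10^5 CFU/mL of previously described HUMC1-derived mutant strains. Incubated static at 35 °C for 20 h. MIC read visually as lowest concentration preventing visible growth.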

A short description of data set [3]: Inhibition of transcription in Acinetobacter baumannii HUMC1 using pVT784 as reporter plasmid preincubated for 30 mins followed by reporter plasmid addition and measured after 60 mins by Nano-Glo luciferase assay. It is filed as functional. A digest of the protocol:
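Cell-free transcription/translation used A. baumannii HUMC1 extract at 1.2 mg/mL, with extract from 2xYT+P culture after a run-off step and dialysis at pH 8.2. Compound was preincubated with extract for 30 min on ice. Reporter plasmid (0.5 nM) was then added and luminescence read after 60 min at 25 °C. Compounds were tested at 8 to 0.002 mg/L in triplicate. IC50 was fit from no-compound-normalized signal.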

Data set [4] in a line: Drug accumulation in wild type Acinetobacter baumannii HUMC1 cultured in iron-rich CAMHB media at >=0.05 uM incubated for 10 mins by LC-MS/MS analysis. In kind it is ADME. A digest of the protocol: (§2)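 5 mL of suspension was dosed from DMSO stocks (0.002–5 mM) and shaken at 150 rpm for 10 min at 37 °C. Cells were pelleted, washed, and lysed (sucrose/EDTA). LC-MS/MS MRM quantitation used caffeine-normalized standard curves in spiked lysate. Reported as amount per 5 mL; n≥2 independent replicates.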

Data set [5] can be described thus: Drug accumulation in Acinetobacter baumannii HUMC1 harboring fhuE deletion mutant cultured in iron-rich CAMHB media at <0.02 uM incubated for 10 mins by LC-MS/MS analysis. It is filed as ADME. The settings on record: BLD = below limit of detection. A digest of the protocol:
(§3)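 5 mL suspension dosed from DMSO stocks (0.002–5 mM), 10 min at 37 °C, 150 rpm. Cells pelleted, washed in TBS and sucrose buffers, lysed, extracted with formic acid/CH3CN/CH3OH. LC-MS/MS MRM quantification against spiked-matrix standards, caffeine internal standard. Reported as ng per 5 mL suspension; n ≥ 2 independent replicates, mean ± SEM.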

The nature of data set [6]: Drug accumulation in Acinetobacter baumannii HUMC1 harboring fhuE deletion mutant cultured in iron-limited RPMI medium supplemented with 10% FCS at <0.02 uM incubated for 10 mins by LC-MS/MS analysis. In kind it is ADME. The following applies: BLD = below limit of detection. In short, it runs like this: as §3
A short description of data set [7]: Drug accumulation in Acinetobacter baumannii HUMC1 harboring fhuE deletion mutant cultured in iron-rich CAMHB media at 0.5 to 5 uM incubated for 10 mins by LC-MS/MS analysis. In kind it is ADME. The following applies: dose 0.5-5 µM. In short, it runs like this:
as §3

The nature of data set [8]: Drug accumulation in Acinetobacter baumannii HUMC1 harboring fhuE deletion mutant cultured in iron-limited RPMI medium supplemented with 10% FCS at 0.5 to 5 uM incubated for 10 mins by LC-MS/MS analysis. It is filed as ADME. The following applies: dose 0.5-5 µM. In short, it runs like this: as §3
A short description of data set [9]: Drug accumulation in wild type Acinetobacter baumannii HUMC1 cultured in iron-limited RPMI medium supplemented with 10% FCS at 0.002 to 0.02 uM incubated for 10 mins by LC-MS/MS analysis. In kind it is ADME. The following applies: dose 0.002-0.02 µM. A digest of the protocol:
as §2

A short description of data set [10]: Drug accumulation in cytoplasm of Acinetobacter baumannii HUMC1 cultured in iron-limited RPMI medium supplemented with 10% FCS measured per 5 ml of culture medium at 0.005 uM incubated for 10 mins by LC-MS/MS analysis. It is filed as ADME, subcellular. A digest of the protocol:
(§4)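 The periplasm was released by cold 0.5 mM MgSO4 shock. Cells were then sonicated and DNase-treated, and a 30000 g spin separated cytoplasm from the membrane pellet. Fractions were quantified by LC-MS/MS against standard curves. Reported as ng per 5 mL; n = 4 in duplicate.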

Data set [11] can be described thus: Drug accumulation in periplasm of Acinetobacter baumannii HUMC1 cultured in iron-limited RPMI medium supplemented with 10% FCS measured per 5 ml of culture medium at 0.005 uM incubated for 10 mins by LC-MS/MS analysis. It is filed as ADME, subcellular. In short, it runs like this: as §4
Data set [12] is described as follows: Drug accumulation in membrane of Acinetobacter baumannii HUMC1 cultured in iron-limited RPMI medium supplemented with 10% FCS measured per 5 ml of culture medium at 0.005 uM incubated for 10 mins by LC-MS/MS analysis. In kind it is ADME, cell membranes. In short, it runs like this: as §4
Data set [13] in a line: Drug accumulation in Acinetobacter baumannii HUMC1 cultured in iron-limited RPMI medium supplemented with 10% FCS measured per 5 ml of culture medium at 0.005 uM incubated for 10 mins by LC-MS/MS analysis. It is filed as ADME. A digest of the protocol: as §4
The nature of data set [14]: Drug accumulation in cytoplasm of Acinetobacter baumannii HUMC1 cultured in iron-limited RPMI medium supplemented with 10% FCS at 0.005 uM incubated for 10 mins by LC-MS/MS analysis. It is filed as ADME, subcellular. A digest of the protocol: as §4
Data set [15] is described as follows: Drug accumulation in membrane of Acinetobacter baumannii HUMC1 cultured in iron-limited RPMI medium supplemented with 10% FCS at 0.005 uM incubated for 10 mins by LC-MS/MS analysis. In kind it is ADME, cell membranes. A digest of the protocol:
as §4

The nature of data set [16]: Drug accumulation in periplasm of Acinetobacter baumannii HUMC1 cultured in iron-limited RPMI medium supplemented with 10% FCS at 0.005 uM incubated for 10 mins by LC-MS/MS analysis. In kind it is ADME, subcellular. In short, it runs like this:
as §4

In data set [17] the test system is Acinetobacter baumannii. As to the kind of experiment: Antibacterial activity against Acinetobacter baumannii HUMC1 cultured in iron-limited RPMI medium supplemented with 10% FCS assessed as inverse MIC incubated for 20 hrs by CLSI based microbroth dilution method. It is filed as functional. In short, it runs like this:
as §1

Data set [18] in a line: Drug accumulation in Acinetobacter baumannii HUMC1 cultured in iron-limited RPMI medium supplemented with 10% FCS measured per 5 ml of culture medium at 0.05 uM incubated for 10 mins by LC-MS/MS analysis. It is filed as ADME. A digest of the protocol:
as §2

For `CO[C@H]1/C=C/O[C@@]2(C)Oc3c(C)c(O)c4c(c3C2=O)C2=NC3(CCN(CC(C)C)CC3)NC2=C(NC(=O)/C(C)=C\C=C\[C@H](C)[C@H](O)[C@@H](C)[C@@H](O)[C@@H](C)[C@H](OC(C)=O)[C@@H]1C)C4=O` [RIFABUTIN], the MIC with Acinetobacter baumannii [1] worked out at 0.001 µg/mL (≈ 0.00118 µM); in the data set on Staphylococcus aureus it was 0.016 µg/mL (≈ 0.0189 µM); in the data set on Acinetobacter baumannii [2], 0.5 µg/mL (≈ 0.59 µM). The IC50 in data set [3] came out at 0.07 µg/mL (≈ 0.0826 µM). Moreover, the Drug uptake entry in [4] is “Active”; in [5], “Bld”; in data set [6] it was “Bld”; in [7] it was “Active”; in [8] it was “Active”; in data set [9], “Active”. The Drug uptake in data set [10] is 0.02 ng; in data set [11], 2.66 ng; in [12] it was 0.69 ng; in [13], 12.44 ng; in data set [14], 79%; in [15], 20%. Also, the Drug uptake is below 1% in data set [16] and 36.08 pmol in data set [18]. Further, the 1/MIC in the data set with Acinetobacter baumannii [17] was 1000 L/mg.
